Reference: the M2OR odorant receptor database
Changes are numbered by the printed parent chain.

How the values were obtained:
Conditions in all cases: stereoisomer not certain
[1] = target: T1, OR5B17 (Homo sapiens) (UniProt Q8NGF7)
T1 sequence (whole entry): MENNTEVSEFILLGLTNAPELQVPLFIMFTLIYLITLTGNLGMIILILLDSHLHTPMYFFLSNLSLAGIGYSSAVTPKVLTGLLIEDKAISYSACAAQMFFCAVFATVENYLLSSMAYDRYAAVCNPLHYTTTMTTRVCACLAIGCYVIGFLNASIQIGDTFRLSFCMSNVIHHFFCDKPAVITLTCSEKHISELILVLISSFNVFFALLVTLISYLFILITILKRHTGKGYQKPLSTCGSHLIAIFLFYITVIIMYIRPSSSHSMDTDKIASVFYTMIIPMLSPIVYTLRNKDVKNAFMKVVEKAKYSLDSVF
Procedure, shortened: (§1)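 Transient luciferase assays in mammalian cell lines were common, though methods varied by source. The values come from published papers and their supplementary material, with extra details from the original authors when needed. Responsive refers to a measured signal the original authors judged statistically different from baseline, and non-responsive (inactive) to the remainder.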

[2] = target: T2, OR5AR1 (Homo sapiens) (UniProt Q8NGP9)
T2 sequence (whole entry): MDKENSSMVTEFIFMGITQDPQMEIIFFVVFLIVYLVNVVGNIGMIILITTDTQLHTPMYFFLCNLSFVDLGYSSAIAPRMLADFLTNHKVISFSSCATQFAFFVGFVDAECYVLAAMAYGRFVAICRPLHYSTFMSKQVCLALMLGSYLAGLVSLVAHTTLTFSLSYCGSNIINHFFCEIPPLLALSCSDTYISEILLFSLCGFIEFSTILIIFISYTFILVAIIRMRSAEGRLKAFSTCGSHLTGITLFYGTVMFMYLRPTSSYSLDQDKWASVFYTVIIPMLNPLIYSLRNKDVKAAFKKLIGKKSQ
Procedure, shortened: as §1

[3] = target: T3, OR5AS1 (Homo sapiens) (UniProt Q8N127)
T3 sequence (whole entry): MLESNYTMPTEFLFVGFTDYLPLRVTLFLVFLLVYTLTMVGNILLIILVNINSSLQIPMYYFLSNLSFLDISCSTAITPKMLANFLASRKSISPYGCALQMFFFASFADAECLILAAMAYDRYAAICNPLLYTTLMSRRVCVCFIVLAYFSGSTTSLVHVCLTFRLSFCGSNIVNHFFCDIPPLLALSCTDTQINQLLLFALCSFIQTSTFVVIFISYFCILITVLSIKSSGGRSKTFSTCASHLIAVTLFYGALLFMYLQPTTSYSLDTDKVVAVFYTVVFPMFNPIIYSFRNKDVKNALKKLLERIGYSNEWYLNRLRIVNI
Procedure, shortened: as §1

[4] = target: T4, OR5AU1 (Homo sapiens) (UniProt Q8NGC0)
T4 sequence (whole entry): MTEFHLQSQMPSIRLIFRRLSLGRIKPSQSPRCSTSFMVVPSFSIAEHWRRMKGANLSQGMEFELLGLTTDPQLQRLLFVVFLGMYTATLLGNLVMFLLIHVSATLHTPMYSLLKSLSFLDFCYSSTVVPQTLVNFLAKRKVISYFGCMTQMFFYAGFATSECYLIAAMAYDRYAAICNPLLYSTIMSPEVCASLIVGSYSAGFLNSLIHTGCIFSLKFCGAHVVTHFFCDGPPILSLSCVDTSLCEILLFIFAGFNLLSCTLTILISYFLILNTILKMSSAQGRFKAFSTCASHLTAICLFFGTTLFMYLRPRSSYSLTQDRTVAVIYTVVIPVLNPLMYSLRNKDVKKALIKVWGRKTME
Procedure, shortened: as §1

[5] = target: T5, OR5B12 (Homo sapiens) (UniProt Q96R08)
T5 sequence (whole entry): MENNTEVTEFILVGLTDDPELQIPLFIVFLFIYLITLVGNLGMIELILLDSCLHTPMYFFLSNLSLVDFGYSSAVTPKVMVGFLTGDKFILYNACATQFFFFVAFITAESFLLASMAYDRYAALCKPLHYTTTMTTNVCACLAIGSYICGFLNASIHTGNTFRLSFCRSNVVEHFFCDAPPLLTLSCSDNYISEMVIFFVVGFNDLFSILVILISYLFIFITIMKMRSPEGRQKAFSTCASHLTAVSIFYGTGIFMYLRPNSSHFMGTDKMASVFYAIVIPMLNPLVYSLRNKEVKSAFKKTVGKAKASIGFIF
Procedure, shortened: as §1

[6] = target: T6, OR5B2 (Homo sapiens) (UniProt Q96R09)
T6 sequence (whole entry): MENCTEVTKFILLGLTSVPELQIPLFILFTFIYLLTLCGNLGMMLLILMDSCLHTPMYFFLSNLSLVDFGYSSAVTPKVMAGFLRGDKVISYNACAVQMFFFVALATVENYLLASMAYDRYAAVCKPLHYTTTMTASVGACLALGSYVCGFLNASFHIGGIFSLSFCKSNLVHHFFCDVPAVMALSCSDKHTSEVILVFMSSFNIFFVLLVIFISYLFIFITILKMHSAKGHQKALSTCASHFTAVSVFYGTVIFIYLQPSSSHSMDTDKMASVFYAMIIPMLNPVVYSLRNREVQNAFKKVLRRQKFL
Procedure, shortened: as §1

[7] = target: T7, OR5B21 (Homo sapiens) (UniProt A6NL26)
T7 sequence (whole entry): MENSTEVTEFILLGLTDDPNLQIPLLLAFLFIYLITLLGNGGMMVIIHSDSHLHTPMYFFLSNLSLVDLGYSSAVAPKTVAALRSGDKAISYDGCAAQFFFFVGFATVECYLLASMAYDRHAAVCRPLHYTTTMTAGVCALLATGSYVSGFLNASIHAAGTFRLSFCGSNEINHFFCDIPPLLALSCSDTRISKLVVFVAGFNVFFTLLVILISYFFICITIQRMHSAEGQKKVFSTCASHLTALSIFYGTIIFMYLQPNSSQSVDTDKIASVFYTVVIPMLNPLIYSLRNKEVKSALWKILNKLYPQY
Procedure, shortened: as §1

[8] = target: T8, OR5B3 (Homo sapiens) (UniProt Q8NH48)
T8 sequence (whole entry): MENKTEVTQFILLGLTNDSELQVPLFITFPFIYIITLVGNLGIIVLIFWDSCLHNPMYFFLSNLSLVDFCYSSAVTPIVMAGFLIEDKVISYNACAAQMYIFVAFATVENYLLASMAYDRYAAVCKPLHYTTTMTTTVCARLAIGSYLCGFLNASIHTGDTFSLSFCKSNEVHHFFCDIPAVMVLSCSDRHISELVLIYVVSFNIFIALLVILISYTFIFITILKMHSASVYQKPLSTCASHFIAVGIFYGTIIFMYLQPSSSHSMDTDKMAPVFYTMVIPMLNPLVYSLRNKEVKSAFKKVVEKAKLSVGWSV
Procedure, shortened: as §1

[9] = target: T9, OR5C1 (Homo sapiens) (UniProt Q8NGR4)
T9 sequence (whole entry): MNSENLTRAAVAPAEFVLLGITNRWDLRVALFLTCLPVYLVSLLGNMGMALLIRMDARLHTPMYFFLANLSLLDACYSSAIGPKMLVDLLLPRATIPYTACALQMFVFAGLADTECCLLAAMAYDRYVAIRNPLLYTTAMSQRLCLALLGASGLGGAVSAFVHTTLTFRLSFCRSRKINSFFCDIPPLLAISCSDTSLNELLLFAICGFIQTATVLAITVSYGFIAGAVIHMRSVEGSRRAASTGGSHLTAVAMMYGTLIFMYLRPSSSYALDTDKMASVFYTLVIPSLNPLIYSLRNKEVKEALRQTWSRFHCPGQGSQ
Procedure, shortened: as §1

[10] = target: T10, OR5D13 (Homo sapiens) (UniProt Q8NGL4)
T10 sequence (whole entry): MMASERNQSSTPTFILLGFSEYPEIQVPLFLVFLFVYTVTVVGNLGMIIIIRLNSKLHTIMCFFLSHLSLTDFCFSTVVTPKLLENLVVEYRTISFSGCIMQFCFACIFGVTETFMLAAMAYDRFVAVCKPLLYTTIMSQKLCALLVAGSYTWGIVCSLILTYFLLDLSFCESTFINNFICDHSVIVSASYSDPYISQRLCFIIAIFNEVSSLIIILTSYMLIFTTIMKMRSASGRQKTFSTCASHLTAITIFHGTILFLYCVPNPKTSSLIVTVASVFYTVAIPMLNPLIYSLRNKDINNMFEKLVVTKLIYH
Procedure, shortened: as §1

[11] = target: T11, OR5D14 (Homo sapiens) (UniProt Q8NGL3)
T11 sequence (whole entry): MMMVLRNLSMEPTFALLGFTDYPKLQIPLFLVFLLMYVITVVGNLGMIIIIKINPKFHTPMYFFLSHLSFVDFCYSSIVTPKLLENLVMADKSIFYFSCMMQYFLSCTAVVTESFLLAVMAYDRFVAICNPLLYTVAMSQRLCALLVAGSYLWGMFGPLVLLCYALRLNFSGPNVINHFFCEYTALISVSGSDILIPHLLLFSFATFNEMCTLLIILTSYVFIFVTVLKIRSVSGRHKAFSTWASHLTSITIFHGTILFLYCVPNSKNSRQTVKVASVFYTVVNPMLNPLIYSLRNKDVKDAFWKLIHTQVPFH
Procedure, shortened: as §1

[12] = target: T12, OR5D16 (Homo sapiens) (UniProt Q8NGK9)
T12 sequence (whole entry): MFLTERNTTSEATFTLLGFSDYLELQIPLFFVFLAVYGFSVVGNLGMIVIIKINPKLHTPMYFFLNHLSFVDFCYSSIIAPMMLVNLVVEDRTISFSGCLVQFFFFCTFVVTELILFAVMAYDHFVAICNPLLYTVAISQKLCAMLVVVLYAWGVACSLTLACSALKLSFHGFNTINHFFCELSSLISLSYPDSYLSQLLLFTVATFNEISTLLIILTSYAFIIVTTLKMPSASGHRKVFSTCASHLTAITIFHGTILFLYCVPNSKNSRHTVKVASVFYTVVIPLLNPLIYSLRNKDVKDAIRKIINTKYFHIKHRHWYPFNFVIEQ
Procedure, shortened: as §1

[13] = target: T13, OR5D18 (Homo sapiens) (UniProt Q8NGL1)
T13 sequence (whole entry): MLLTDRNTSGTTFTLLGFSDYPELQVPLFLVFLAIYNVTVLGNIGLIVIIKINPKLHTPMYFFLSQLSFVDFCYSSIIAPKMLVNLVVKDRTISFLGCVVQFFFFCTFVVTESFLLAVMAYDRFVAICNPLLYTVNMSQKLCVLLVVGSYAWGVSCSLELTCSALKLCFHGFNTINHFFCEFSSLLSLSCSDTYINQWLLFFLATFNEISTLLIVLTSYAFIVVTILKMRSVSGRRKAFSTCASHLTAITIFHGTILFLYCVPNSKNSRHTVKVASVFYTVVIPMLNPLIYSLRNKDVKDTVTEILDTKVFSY
Procedure, shortened: as §1

[14] = system: T14, OR5B2 E6D
T14 sequence (whole entry): T6 sequence (whole entry) with E6D
Procedure, shortened: as §1

[15] = system: T15, OR5B3 I198V G247A
T15 sequence (whole entry): T8 sequence (whole entry) with I198V, G247A
Procedure, shortened: as §1

[16] = system: T16, OR5BC C141R
T16 sequence (whole entry): T5 sequence (whole entry) with C141R
Procedure, shortened: as §1

[17] = system: T17, OR5BH L80I I85M
T17 sequence (whole entry): T1 sequence (whole entry) with L80I, I85M
Procedure, shortened: as §1

[18] = system: T18, OR5BH L80I
T18 sequence (whole entry): T1 sequence (whole entry) with L80I
Procedure, shortened: as §1

[19] = system: T19, OR5DD C62Y
T19 sequence (whole entry): T10 sequence (whole entry) with C62Y
Procedure, shortened: as §1

[20] = system: T20, OR5DE S249A L290P
T20 sequence (whole entry): T11 sequence (whole entry) with S249A, L290P
Procedure, shortened: as §1

Measured: odorant receptor agonist call;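 further: active if original authors judged signal statistically different from baseline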

CCC=C(C)C(O)CCCCC (centres undefined)
inactive: [1]

CCCCCC(=O)C(C)C(C)=O (centres undefined)
inactive: [2] | [3] | [4] | [5] | [1] | [6] | [7] | [8] | [9] | [10] | [11] | [12] | [13]

CC1=C(O)C(=O)C(C)O1 (centres undefined)
inactive: [2] | [3] | [4] | [5] | [1] | [6] | [14] | [7] | [8] | [15] | [16] | [17] | [18] | [9] | [10] | [11] | [12] | [13] | [19] | [20]

CCC(S)C(C)CO (centres undefined)
inactive: [2] | [3] | [4] | [5] | [1] | [6] | [7] | [8] | [9] | [10] | [11] | [12] | [13]

CC1=C(O)C(=O)OC1C (centres undefined)
inactive: [2] | [3] | [4] | [5] | [1] | [6] | [14] | [7] | [8] | [15] | [16] | [17] | [18] | [9] | [10] | [11] | [12] | [13] | [19] | [20]

CC1CCCCCCCCCCCCC(=O)C1 (centres undefined)
inactive: [2] | [3] | [4] | [5] | [1] | [6] | [7] | [8] | [9] | [10] | [11] | [12] | [13]

CCCCCC(S)C(C)CO (centres undefined)
inactive: [2] | [3] | [4] | [5] | [1] | [6] | [7] | [8] | [9] | [10] | [11] | [12] | [13]

CC1=NC(C)C(C)S1 (centres undefined)
inactive: [2] | [3] | [4] | [5] | [1] | [6] | [14] | [7] | [8] | [15] | [16] | [17] | [18] | [9] | [10] | [11] | [12] | [13] | [19] | [20]

C=CC(C)(O)CCC=C(C)CCC=C(C)C (centres undefined)
inactive: [1]

Cc1cnc(C)c(C)n1
inactive: [2] | [3] | [4] | [5] | [1] | [6] | [14] | [7] | [8] | [15] | [16] | [17] | [18] | [9] | [10] | [11] | [12] | [13] | [19] | [20]
